Tests used:
[1] = Cytotoxicity against adriamycin-resistant human K562/A02 cells at 10 uM after 48 hrs by MTT assay; type: functional; settings: K562/A02, 48 h
Outline: (§1)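 Cells grown in RPMI 1640 with 10% FBS at 37 °C, 5% CO₂ until roughly 50–70% confluent, then cultured in 24-well plates and exposed to vehicle (DMSO) or test compound alone at 10 μM for 48 h. Percent growth inhibition measured by MTT assay; three replicates per treatment, assay repeated at least thrice.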

K562 = assay: Cytotoxicity against human K562 cells at 10 uM after 48 hrs by MTT assay; type: functional; settings: K562, 48 h; outline: as §1
[2] = Cytotoxicity against vincristine-resistant human KB/VCR cells at 10 uM after 48 hrs by MTT assay; type: functional; outline: as §1
KB = assay: Cytotoxicity against human KB cells at 10 uM after 48 hrs by MTT assay; type: functional; outline: as §1
KB/VCR = assay: Reversal of P-gp-mediated multidrug resistance in human KB/VCR cells assessed as reversal factor, ratio of vincristine ID50 without drug to vincristine ID50 with drug at 10 uM after 48 hrs by MTT assay; type: cell-based
Outline: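 KB/VCR cells in RPMI 1640 with 10% FBS (37 °C, 5% CO₂) seeded at 6 × 10⁴/ml in 24-well plates. They were co-treated with a range of vincristine concentrations, with or without test compound at 10 μM, and viability read by MTT. Vincristine ID₅₀ was derived relative to untreated cells (100%). RF = ID₅₀ of vincristine alone / ID₅₀ with compound. Triplicates, repeated at least thrice.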

Row | Compound | inhibition at 10 µM [1] [%] | inhibition at 10 µM (K562) [%] | inhibition at 10 µM [2] [%] | inhibition at 10 µM (KB) [%] | Ratio (KB/VCR)
1 | NNc1nc2c(s1)-c1cccc(c1)Oc1ccc(O)cc1CCc1ccc(O)c(c1)Oc1ccc-2cc1 | 13.7 | 37.1 | 19.4 | 51.1 | –
2 | COc1ccc2c(c1)CCc1ccc(OC)c(c1)Oc1ccc(cc1)-c1nc(N)sc1-c1cccc(c1)O2 | 26.8 | 58.7 | 0 | 0 | 12.3
3 | COc1ccc2c(c1)CCc1ccc(OC)c(c1)Oc1ccc(cc1)C(O)C(Br)c1cccc(c1)O2 (centres undefined) | 11.9 | 38.5 | 0 | 2.82 | 10.5
4 | Nc1nc2c(s1)-c1cccc(c1)Oc1ccc(O)cc1CCc1ccc(O)c(c1)Oc1ccc-2cc1 | 10.1 | 11.6 | 0 | 0 | 13.8
5 | COc1ccc2c(c1)CCc1ccc(OC)c(c1)Oc1ccc(cc1)-c1nc(NN)sc1-c1cccc(c1)O2 | 18.8 | 32.1 | 0 | 0 | 10.6
